The source of these data is article PMC9069932 (RSC Advances, 2019).

The IC50 is the point on the concentration scale where inhibition reaches its midpoint.

Type in all cases: cell-based, human
One assay concerns HaCaT. The assay is described as follows: MTT cell viability/proliferation assay, HaCaT. The conditions noted are these: read-out: HaCaT IC50. In short, it runs like this: (§1)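 Human lines grown at 37 °C, 5% CO2 with 10% FBS: U-118 MG in DMEM; T98G and HaCaT in EMEM. Seeded 1 × 10⁴ cells/well, left 24 h, then exposed 48 h to test compound at 7.81–1000 μg mL⁻¹ (eight twofold steps). MTT added at 0.5 mg mL⁻¹ final for 2 h. Formazan dissolved in DMSO, read at 492 nm against 690 nm reference. IC50 is the mean of ≥3 independent experiments.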

Another assay deals with U-118 MG. Nature of the assay: MTT cell viability/proliferation assay, U-118 MG. The conditions noted are these: read-out: U-118 MG IC50. In short, it runs like this: as §1
Another assay deals with T98G. The assay is described as follows: MTT cell viability/proliferation assay, T98G. The following applies: read-out: T98G IC50. In a few lines: as §1
The next assay deals with T98G cells. The assay is described as follows: Colony formation. The conditions noted are these: for clonogenic survival compared to control cells: 20 μM; for reduction of cancer cell clonogenic potential: 50 μM. In short, it runs like this: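 T98G cells seeded at 500 per well and allowed to adhere 24 h. Exposed to test compound at 2–100 μM in triplicate; after 24 h switched to compound-free medium, 7 days total. Colonies (≥50 cells) methanol-fixed, stained with 1% gentian violet and counted by light microscopy.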

Where [1] appears, read: MTT, 48 hours, glioblastoma multiforme cell line.

Like-named read-outs stand apart in the source and are kept apart here. A value given as a limit tells only on which side of the number the result lay.

Turning to `CCOP(=O)(OCC)C(Cc1c(F)c(F)c(F)c(F)c1F)Nc1ccccc1` (stereo not shown) [Compound 1a, Diethyl (2-(perfluorophenyl)-1-(phenylamino)ethyl)phosphonate], the IC50 amounted to 56.8 ± 7.4 µM with HaCaT (Homo sapiens, HaCaT, 48 h); 60.7 ± 8.9 µM with U-118 MG (Homo sapiens, U-118-MG, 48 h); 40.4 ± 6.2 µM in the assay on T98G (Homo sapiens, T98G, 48 h).
As for `CCOP(=O)(OCC)C(Cc1c(F)c(F)c(Sc2cccc(OC)c2)c(F)c1F)Nc1ccccc1` (stereo not shown) [Compound 2e, Diethyl (1-(phenylamino)-2-(2,3,5,6-tetrafluoro-4-((3-methoxyphenyl)thio)phenyl)ethyl)phosphonate], the IC50 with HaCaT (Homo sapiens, HaCaT, 48 h) turned out to be 10.1 ± 2.2 µM; with U-118 MG (Homo sapiens, U-118-MG, 48 h), 21.4 ± 2.7 µM; in the assay on T98G (Homo sapiens, T98G, 48 h), 20.4 ± 3.1 µM. Further, in the assay with T98G cells, the “clonogenic survival compared to control cells” value came out at 30%. The “reduction of cancer cell clonogenic potential” value in the assay with T98G cells is reported as 85%.
In the case of `CCOP(=O)(OCC)C(Cc1c(F)c(F)c(Sc2cccc(N)c2)c(F)c1F)Nc1ccccc1` (stereo not shown) [Compound 2f, Diethyl (2-(4-((3-aminophenyl)thio)-2,3,5,6-tetrafluorophenyl)-1-(phenylamino)ethyl)phosphonate], the IC50 in the assay with HaCaT (Homo sapiens, HaCaT, 48 h) was determined as 18.2 ± 3.4 µM; in the assay with U-118 MG (Homo sapiens, U-118-MG, 48 h) it was 28.1 ± 3.6 µM; in the assay on T98G (Homo sapiens, T98G, 48 h), 25.5 ± 1.9 µM. Further, the “clonogenic survival compared to control cells” value with T98G cells is on record as 10%. The “reduction of cancer cell clonogenic potential” value in the assay with T98G cells was determined as 98%.
Regarding `CCOP(=O)(OCC)C(Cc1c(F)c(F)c(SCC(NC(C)=O)C(=O)OC)c(F)c1F)Nc1ccccc1` (stereo not shown) [Compound 2j, Methyl 2-acetamido-3-((4-(2-(diethoxyphosphoryl)-2-(phenylamino)ethyl)-2,3,5,6-tetrafluorophenyl)thio)propanoate], the IC50 with HaCaT (Homo sapiens, HaCaT, 48 h) was above 100 µM; with U-118 MG (Homo sapiens, U-118-MG, 48 h), above 100 µM; with T98G (Homo sapiens, T98G, 48 h), 82.7 ± 15.7 µM.
Turning to `CCOP(=O)(OCC)C(Cc1c(F)c(F)c(Oc2ccc(Cl)cc2)c(F)c1F)Nc1ccccc1` (stereo not shown) [Compound 2r, Diethyl (2-(4-(4-chlorophenoxy)-2,3,5,6-tetrafluorophenyl)-1-(phenylamino)ethyl)phosphonate], the IC50 with HaCaT (Homo sapiens, HaCaT, 48 h) was found to be 48.4 ± 7.4 µM; in the assay on U-118 MG (Homo sapiens, U-118-MG, 48 h), 79.2 ± 6.4 µM; in the assay on T98G (Homo sapiens, T98G, 48 h), 70.3 ± 8.3 µM.
`O=c1[nH]c(=O)n([C@H]2C[C@H](O)[C@@H](CO)O2)cc1F` [Compound 5-FdU, 5-fluoro-2′-deoxyuridine, reference compound]: the IC50 in the assay with HaCaT (Homo sapiens, HaCaT, 48 h) was 4.42 ± 1.1 µM; in the assay on U-118 MG (Homo sapiens, U-118-MG, 48 h), 23.4 ± 1.6 µM; with T98G (Homo sapiens, T98G, 48 h) it was 5.57 ± 0.9 µM.
Regarding “Diethyl (1-(phenylamino)-2-(2,3,5,6-tetrafluoro-4-(m-tolylthio)phenyl)ethyl)phosphonate [Compound 2b]”, the IC50 with HaCaT (MTT, 48 hours, referential healthy cells) was 26.5 ± 4.7 µM; in the assay with U-118 MG (setting [1]), 37.9 ± 2.5 µM; in the assay on T98G (setting [1]) it was 14.5 ± 3.3 µM.
